Screening results (PubChem)
A selection: hits, their analogues and other compounds. The true share with any hit is near 2.8%.
PAFAH1B3 FP inh – PAFAH1B3 (human) inhibition; recombinant PAFAH1B3, FP-rhodamine probe, fluorescence polarization; inhibition, % at 3.39 µM; 340,000 tested, 0.28% active; AID 492972;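 active = inhibition above the screen-wide average of all tested compounds plus 3 SD, cut at about 25% in these data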;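 also: 0% = enzyme with DMSO only and 100% = wells lacking PAFAH1B3 protein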
Target sequence (Q15102 whole entry, looked up): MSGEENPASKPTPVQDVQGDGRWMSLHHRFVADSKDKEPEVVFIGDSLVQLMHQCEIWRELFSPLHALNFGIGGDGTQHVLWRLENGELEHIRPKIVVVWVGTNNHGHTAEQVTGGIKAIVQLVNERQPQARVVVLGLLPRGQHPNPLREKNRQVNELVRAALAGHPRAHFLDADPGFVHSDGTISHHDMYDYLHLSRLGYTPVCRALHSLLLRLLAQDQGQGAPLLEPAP
ASAP1 GAP inh – ASAP1 ArfGAP inhibition | inhibition, % at 16.5 µM | ASAP1-stimulated ARF1 GTP hydrolysis, GDP FP detection | Q9ULH1 | AID 624377 | 360,000 tested, 0.19% active; in the data active = inhibition above about 25%;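 also: 0% = vehicle with enzyme and substrate and 100% = no enzyme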
ARFGAP1 inhibitor – rat ARFGAP1 inhibition | Q62848 | Arfgap1-stimulated ARF1 GTP hydrolysis, GDP FP detection | inhibition, % at 16.5 µM | 360,000 tested, 0.26% active | AID 651572;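 active = inhibition above a per-plate limit, mean inhibition of low control wells plus 3 SD, cut at about 25% in these data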;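 also: 0% = DMSO wells with enzyme and 100% = wells lacking Arfgap1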
Target sequence (Q62848 1-136 limits assumed): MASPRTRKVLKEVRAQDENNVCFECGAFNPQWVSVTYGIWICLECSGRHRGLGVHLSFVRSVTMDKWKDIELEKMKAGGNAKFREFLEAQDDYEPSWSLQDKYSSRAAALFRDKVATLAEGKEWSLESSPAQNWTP
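Material: rat Arfgap1 catalytic domain, aa 1-136; also added: human ARF1(Δ1-17)-GTP substrate; compound dosing: one concentration, 16.5 µM, DMSO 1.26%; incubation: GTP hydrolysis reaction 2 h at 25 °C; measured by: Tracer-displacement fluorescence polarization with EDTA stop, 620/688 nm; evaluation: % inhibition from polarization; repeats: one replicate per compound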
PAFAH1B2 inh – blocks human PAF acetylhydrolase 1b catalytic subunit 2; P68402; recombinant PAFAH1B2, FP-rhodamine activity probe, fluorescence polarization; inhibition, % at 3.39 µM; 340,000 tested, 1.2% active; AID 492953;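 active = inhibition above the mean of all tested compounds plus 3 SD, cut at about 24% in these data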;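 also: 0% = enzyme with DMSO and 100% = wells lacking PAFAH1B2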
pPAFAH inh – inhibitors of human plasma PAF acetylhydrolase (pPAFAH) | Q13093 | recombinant pPAFAH, FP-rhodamine probe fluorescence polarization | inhibition, % at 3.39 µM | 330,000 tested, 1.5% active;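 active = inhibition above the mean inhibition across the screen plus 3 SD, cut at about 25% in these data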;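 also: inhibitors block binding of the rhodamine activity-based probe so polarization drops; 0% = enzyme with DMSO and 100% = wells lacking pPAFAH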
PAFAH2 inh – PAFAH2 (human) inhibition; Q99487; inhibition, % at 3.39 µM; recombinant PAFAH2, FP-rhodamine activity probe, fluorescence polarization; 340,000 tested, 0.99% active;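 active = inhibition above the mean over all tested compounds plus 3 SD, cut at about 30% in these data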;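 also: inhibitors block probe labeling of enzyme so polarization drops; 0% = enzyme with DMSO and 100% = wells lacking PAFAH2 protein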
pPAFAH confirm – pPAFAH (human) inhibition, confirmed; shares compounds with pPAFAH inh; recombinant pPAFAH, FP-Rh probe fluorescence polarization; inhibition, % at 3.39 µM; 2,300 tested, 72% active;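 active = mean inhibition of the triplicate above the hit cutoff set for the earlier primary screen, cut at about 25% in these data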;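 also: 0% = enzyme with DMSO and 100% = wells lacking pPAFAH enzyme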
The depositor's hits bear a star.

What do the screens show for `CC(=O)CN1Cc2ccccc2/C1=N\C(=O)Nc1ccccc1`?
PAFAH1B3 FP inh: 9; ASAP1 GAP inh: -10; ARFGAP1 inhibitor: 6; PAFAH1B2 inh: -1; pPAFAH inh: 71*; PAFAH2 inh: 0; pPAFAH confirm: 7

How did COc1ccc(CCN2CC(C(=O)NCc3cccc(F)c3)CCC2=O)cc1 (centres undefined) do in these assays?
ASAP1 GAP inh: -16; ARFGAP1 inhibitor: 3

What do the screens show for `O=C(COC(=O)c1ccccc1)Nc1ncc([N+](=O)[O-])s1`?
PAFAH1B3 FP inh: 26*; ASAP1 GAP inh: -1; ARFGAP1 inhibitor: -10; PAFAH1B2 inh: 18; pPAFAH inh: 56*; PAFAH2 inh: 57*; pPAFAH confirm: 38*

What do the screens show for `COc1ccc(S(=O)(=O)N(C)C)cc1NCC(=O)Nc1cccc(C#N)c1`?
PAFAH1B3 FP inh: 2; ASAP1 GAP inh: 1; ARFGAP1 inhibitor: -8; PAFAH1B2 inh: 0; pPAFAH inh: 0; PAFAH2 inh: -8

How did CNCc1ccccc1Sc1cccc(O)c1 do in these assays?
PAFAH1B3 FP inh: -2; ASAP1 GAP inh: -4; ARFGAP1 inhibitor: 0; PAFAH1B2 inh: 4; pPAFAH inh: 5; PAFAH2 inh: -2

Results for CSc1ncccc1C(=O)OCC(=O)NC1CCC(C)CC1 (centres undefined) ?
PAFAH1B3 FP inh: 7; ASAP1 GAP inh: 3; ARFGAP1 inhibitor: 7; PAFAH1B2 inh: 1; pPAFAH inh: 52*; PAFAH2 inh: 36*; pPAFAH confirm: 0

What do the screens show for `O=C(NCc1ccccc1)c1ccc2c(=O)[nH]c3c(C(=O)NCC4CCCO4)sc(=S)n3c2c1` (centres undefined)?
PAFAH1B3 FP inh: 34*; ASAP1 GAP inh: 7; ARFGAP1 inhibitor: 3; PAFAH1B2 inh: 35*; pPAFAH inh: 63*; PAFAH2 inh: 54*; pPAFAH confirm: 81*

What do the screens show for `O=Cc1nc(-c2ccc(Cl)cc2)n2ccccc12`?
PAFAH1B3 FP inh: -5; ASAP1 GAP inh: 2; ARFGAP1 inhibitor: 16; PAFAH1B2 inh: -2; pPAFAH inh: 71*; PAFAH2 inh: 4; pPAFAH confirm: 4

Results for O=C1CC(=O)N(Cc2ccco2)C(=S)N1 ?
PAFAH1B3 FP inh: -10; PAFAH1B2 inh: 0; pPAFAH inh: 41*; PAFAH2 inh: 11; pPAFAH confirm: 13

Results for N#CC1(C#N)C(c2ccccc2)OC23CCCCCC2C1(C#N)C(=N)O3 (centres undefined) ?
PAFAH1B3 FP inh: -2; ASAP1 GAP inh: 16; ARFGAP1 inhibitor: 1; PAFAH1B2 inh: 3; pPAFAH inh: 4; PAFAH2 inh: 12

What do the screens show for `[N-]=[N+]=NC(c1ccccc1)C(NC(=O)c1cc(C(F)(F)F)cc(C(F)(F)F)c1)c1ccccc1` (centres undefined)?
ASAP1 GAP inh: 5; ARFGAP1 inhibitor: 7

How did Cn1c(Oc2ccncc2)nc2cc(-c3ccsc3)sc2c1=O do in these assays?
ASAP1 GAP inh: 2; ARFGAP1 inhibitor: 2

What do the screens show for `Cc1ccc(NC(=O)c2cc(C)n(-c3cccc(C)c3)c2C)cc1`?
PAFAH1B3 FP inh: 5; ASAP1 GAP inh: -16; ARFGAP1 inhibitor: 0; PAFAH1B2 inh: 0; pPAFAH inh: 71*; PAFAH2 inh: -5; pPAFAH confirm: 77*

How did CC(=O)Nc1ccc2c(c1)nc(CCN1CCN(c3ccccn3)CC1)n2C do in these assays?
PAFAH1B3 FP inh: -4; ASAP1 GAP inh: -3; ARFGAP1 inhibitor: 1; PAFAH1B2 inh: 4; PAFAH2 inh: 1

What do the screens show for `C/C(=N\NC(=O)c1cc2ccccc2cc1O)c1cc2ccccc2o1`?
PAFAH1B3 FP inh: 8; ASAP1 GAP inh: -1; ARFGAP1 inhibitor: -10; PAFAH1B2 inh: 9; pPAFAH inh: 41*; PAFAH2 inh: 11; pPAFAH confirm: 34*
